Laboratory results from ChEMBL document CHEMBL1125357, “Gonadotropin-releasing hormone antagonists with N omega-triazolylornithine, -lysine, or -p-aminophenylalanine residues at positions 5 and 6” (J Med Chem, 1992).
Values after ≈ are worked out from the molar mass of the structure shown. Values joined by “and” are separate entries in the source; they are usually repeats but may differ in a detail not shown here. Equal values may be shown once. Starred links: 1 amine or outer side, 2 acyl side, 3 side chain; linkers in the order of their positions; H or OH if unused. Non-standard residues stand in square brackets, D forms with d. Residues, ends and D or L forms follow the SMILES beside them. *: point of attachment. Phe(4-NH(5-NH2triazol-3-yl)) = Nc1nc(Nc2ccc(C[C@H](N)C(=O)O)cc2)n[nH]1; X1 = Nc1nc(Nc2ccc(C[C@@H](N[*:1])C(=O)[*:2])cc2)n[nH]1; Triazol3yl(1,2,4-5-NH2) = Nc1nc(*)n[nH]1; dPhe(4-Cl) = N[C@H](Cc1ccc(Cl)cc1)C(=O)O; d2Nal = N[C@H](Cc1ccc2ccccc2c1)C(=O)O; Lys(iPr) = CC(C)NCCCC[C@H](N)C(=O)O; NMeY = CN[C@@H](Cc1ccc(O)cc1)C(=O)O; dCit = NC(=O)NCCC[C@@H](N)C(=O)O; d3Pal = N[C@H](Cc1cccnc1)C(=O)O; NMeL = CN[C@@H](CC(C)C)C(=O)O; Nicotinoyl = O=C(c1cccnc1)*; dOrn = NCCC[C@@H](N)C(=O)O; Orn = NCCC[C@H](N)C(=O)O

Tests used:
Homo sapiens = species on record: Homo sapiens; assay: In vitro antagonistic potency relative to Ac-delta-3-Pro1-(D)Fpa2-(D)Trp3,6]GnRH; assay type: functional
Method in brief: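 Cultured rat pituitary cells. Peptides were scored for inhibition of GnRH-mediated LH secretion, and potency is expressed relative to the standard antagonist [Ac-Δ3-Pro1,DFpa2,DTrp3,6]GnRH (= 1.0).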

Rattus norvegicus [1] = species on record: Rattus norvegicus; assay: Antiovulatory activity measured in rat; assay type: functional; set-up: unit: ug/rat
Method in brief: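 Corbin–Beattie rat antiovulatory assay. Cycling female rats of 250-300 g were given a single sc injection of peptide at noon on proestrus. Vehicle was saline or 5% DMSO in saline (200 μL), or corn oil where flagged. Result is expressed as dose in μg/rat with the number of rats ovulating over the number treated.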

Rattus norvegicus [2] = species on record: Rattus norvegicus; assay: The compound was tested in vitro for the histamine release; assay type: functional; settings: read-out: ED50 (the source's name)
[3] = Retention time of the compound; assay type: ADME
Method in brief: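 Peptide (0.5 mg/mL, 10 μL) was loaded in TEAP pH 7.0/CH3CN (76/24), acidified with H3PO4 where insoluble. Elution used a 30-48% CH3CN gradient over 30 min at 1.5 mL/min. Retention time is reported in minutes.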

Row | Compound | EC50 (Rattus norvegicus [2]) | RT [3] | Potency (Homo sapiens) | AOA (Rattus norvegicus [1])
1 | CC(=O)N[C@H](Cc1ccc2ccccc2c1)C(=O)N[C@H](Cc1ccc(Cl)cc1)C(=O)N[C@H](Cc1cccnc1)C(=O)N[C@@H](CO)C(=O)N(C)[C@@H](Cc1ccc(O)cc1)C(=O)N[C@H](CCCCNC(=O)c1cccnc1)C(=O)N[C@@H](CC(C)C)C(=O)N[C@@H](CCCCNC(C)C)C(=O)N1CCC[C@H]1C(=O)N[C@H](C)C(N)=O (Ac-[d2Nal][dPhe(4-Cl)][d3Pal]S[NMeY][dK](Nicotinoyl)L[Lys(iPr)]P[dA]-NH2) | 22 µg/mL (≈ 14.3 µM) | – | 1.42 | –
2 | CC(=O)N[C@H](Cc1ccc2ccccc2c1)C(=O)N[C@H](Cc1ccc(Cl)cc1)C(=O)N[C@H](Cc1cccnc1)C(=O)N[C@@H](CO)C(=O)N[C@@H](CCCNc1n[nH]c(N)n1)C(=O)N[C@H](CCCNc1n[nH]c(N)n1)C(=O)N[C@@H](CC(C)C)C(=O)N[C@@H](CCCCNC(C)C)C(=O)N1CCC[C@H]1C(=O)N[C@H](C)C(N)=O (Ac-[d2Nal][dPhe(4-Cl)][d3Pal]S[Orn](Triazol3yl(1,2,4-5-NH2))[dOrn](Triazol3yl(1,2,4-5-NH2))L[Lys(iPr)]P[dA]-NH2) | 158 µg/mL (≈ 104 µM) | – | 0.2 | 2
3 | CC(=O)N[C@H](Cc1ccc2ccccc2c1)C(=O)N[C@H](Cc1ccc(Cl)cc1)C(=O)N[C@H](Cc1cccnc1)C(=O)N[C@@H](CO)C(=O)N[C@@H](Cc1ccc(Nc2n[nH]c(N)n2)cc1)C(=O)N[C@H](Cc1ccc(Nc2n[nH]c(N)n2)cc1)C(=O)N[C@@H](CC(C)C)C(=O)N[C@@H](CCCCNC(C)C)C(=O)N1CCC[C@H]1C(=O)NCC(N)=O (Ac-[d2Nal][dPhe(4-Cl)][d3Pal]S[Phe(4-NH(5-NH2triazol-3-yl))][X1]L[Lys(iPr)]PG-NH2) [listing 2 of 2 here] | 28 µg/mL (≈ 17.5 µM) | – | 1 | 1
4 | CC(=O)N[C@H](Cc1ccc2ccccc2c1)C(=O)N[C@H](Cc1ccc(Cl)cc1)C(=O)N[C@H](Cc1cccnc1)C(=O)N[C@@H](CO)C(=O)N[C@@H](Cc1ccc(Nc2n[nH]c(N)n2)cc1)C(=O)N[C@H](Cc1ccc(Nc2n[nH]c(N)n2)cc1)C(=O)N[C@@H](CC(C)C)C(=O)N[C@@H](CCCCNC(C)C)C(=O)N1CCC[C@H]1C(=O)N[C@H](C)C(N)=O (Ac-[d2Nal][dPhe(4-Cl)][d3Pal]S[Phe(4-NH(5-NH2triazol-3-yl))][X1]L[Lys(iPr)]P[dA]-NH2) [listing 2 of 2 here] | 224 µg/mL (≈ 139 µM) | – | 1.3 | 0.5 and 1
5 | CC(=O)N[C@H](Cc1ccc2ccccc2c1)C(=O)N[C@H](Cc1ccc(Cl)cc1)C(=O)N[C@H](Cc1cccnc1)C(=O)N[C@@H](CO)C(=O)N[C@@H](Cc1ccc(Nc2n[nH]c(N)n2)cc1)C(=O)N[C@H](Cc1ccc(Nc2n[nH]c(N)n2)cc1)C(=O)N(C)[C@@H](CC(C)C)C(=O)N[C@@H](CCCCNC(C)C)C(=O)N1CCC[C@H]1C(=O)N[C@H](C)C(N)=O (Ac-[d2Nal][dPhe(4-Cl)][d3Pal]S[Phe(4-NH(5-NH2triazol-3-yl))][X1][NMeL][Lys(iPr)]P[dA]-NH2) [listing 1 of 2 here] | – | 10.6 min | – | –
6 | CC(=O)N[C@H](Cc1ccc2ccccc2c1)C(=O)N[C@H](Cc1ccc(Cl)cc1)C(=O)N[C@H](Cc1cccnc1)C(=O)N[C@@H](CO)C(=O)N[C@@H](Cc1ccc(Nc2n[nH]c(N)n2)cc1)C(=O)N[C@H](Cc1ccc(Nc2n[nH]c(N)n2)cc1)C(=O)N(C)[C@@H](CC(C)C)C(=O)N[C@@H](CCCCNC(C)C)C(=O)N1CCC[C@H]1C(=O)N[C@H](C)C(N)=O (Ac-[d2Nal][dPhe(4-Cl)][d3Pal]S[Phe(4-NH(5-NH2triazol-3-yl))][X1][NMeL][Lys(iPr)]P[dA]-NH2) [listing 2 of 2 here] | 34 µg/mL (≈ 20.9 µM) | – | 1.6 | 0.5 and 1

Further lines, with some results ahead:

Row | EC50 (Rattus norvegicus [2]) | RT [3] | Compound | Potency (Homo sapiens) | AOA (Rattus norvegicus [1])
7 | 2.1 µg/mL (≈ 1.47 µM) | – | CC(=O)N[C@H](Cc1ccc2ccccc2c1)C(=O)N[C@H](Cc1ccc(Cl)cc1)C(=O)N[C@H](Cc1cccnc1)C(=O)N[C@@H](CO)C(=O)N[C@@H](Cc1ccc(O)cc1)C(=O)N[C@H](CCCNC(N)=O)C(=O)N[C@@H](CC(C)C)C(=O)N[C@@H](CCCN=C(N)N)C(=O)N1CCC[C@H]1C(=O)N[C@H](C)C(N)=O (Ac-[d2Nal][dPhe(4-Cl)][d3Pal]SY[dCit]LRP[dA]-NH2) | 1.56 | 1 and 2
8 | – | 8.45 min | CC(=O)N[C@H](Cc1ccc2ccccc2c1)C(=O)N[C@H](Cc1ccc(Cl)cc1)C(=O)N[C@H](Cc1cccnc1)C(=O)N[C@@H](CO)C(=O)N[C@@H](Cc1ccc(Nc2n[nH]c(N)n2)cc1)C(=O)N[C@H](Cc1ccc(Nc2n[nH]c(N)n2)cc1)C(=O)N[C@@H](CC(C)C)C(=O)N[C@@H](CCCCNC(C)C)C(=O)N1CCC[C@H]1C(=O)NCC(N)=O (Ac-[d2Nal][dPhe(4-Cl)][d3Pal]S[Phe(4-NH(5-NH2triazol-3-yl))][X1]L[Lys(iPr)]PG-NH2) [listing 1 of 2 here] | – | –
9 | – | 9 min | CC(=O)N[C@H](Cc1ccc2ccccc2c1)C(=O)N[C@H](Cc1ccc(Cl)cc1)C(=O)N[C@H](Cc1cccnc1)C(=O)N[C@@H](CO)C(=O)N[C@@H](Cc1ccc(Nc2n[nH]c(N)n2)cc1)C(=O)N[C@H](Cc1ccc(Nc2n[nH]c(N)n2)cc1)C(=O)N[C@@H](CC(C)C)C(=O)N[C@@H](CCCCNC(C)C)C(=O)N1CCC[C@H]1C(=O)N[C@H](C)C(N)=O (Ac-[d2Nal][dPhe(4-Cl)][d3Pal]S[Phe(4-NH(5-NH2triazol-3-yl))][X1]L[Lys(iPr)]P[dA]-NH2) [listing 1 of 2 here] | – | –
